Experimental data gathered from unrelated publications.
Protocols differ between the studies behind these lines.
CDK4 with cyclin D3: Cyclin-dependent kinase 4, with cyclin D3 (CDK4, Homo sapiens, UniProt P11802)
CDK4: Cyclin-dependent kinase 4 (CDK4, Homo sapiens, UniProt P11802)
CDK4 with cyclin D1: Cyclin-dependent kinase 4, with cyclin D1 (CDK4, Homo sapiens, UniProt P11802)

SMILES | target | assay | setting | remaining binding [%]
c1cncc(-c2cccc(Nc3nccc(NC4CCCCC4)n3)c2)c1 | CDK4 with cyclin D3 | binding, competition with immobilised ligand | 10 µM | 86
COc1cnc(Nc2cccc(S(N)(=O)=O)c2)nc1N1CCN(c2ccccc2)C(=O)C1 | CDK4 | binding, competition with immobilised ligand | 1 µM | 99
CCN1CCN(Cc2ccc(C(=O)Nc3ccc(C)c(Oc4ccc5c(c4)CC(=O)N5)c3)cc2C(F)(F)F)CC1 | CDK4 with cyclin D1 | binding, competition with immobilised ligand | 1 µM | 79
O=C(O)c1cc(-c2ccc(C3CCNCC3)cc2)c2ccc(-c3ccc(C(F)(F)F)cc3)cc2c1 | CDK4 with cyclin D3 | cell-free assay, competition with immobilised ligand | 1 µM | 100
N[C@H]1CCN(c2nccc(-c3cnn4ncccc34)n2)C1 | CDK4 | binding | 1 µM | 75
O=C(NCCCN1CCOCC1)c1ccc(Nc2ncc(Cl)c(-c3ccc(Cl)s3)n2)cc1 | CDK4 with cyclin D3 | binding, competition with immobilised ligand | 1 µM | 8.4
CN(C)c1nccc(-c2cnc3ncccn23)n1 | CDK4 with cyclin D3 | binding | 1 µM | 48
CNC(=O)c1ccc(Nc2ncc(C(F)(F)F)c(NCc3nccnc3N(C)S(C)(=O)=O)n2)cc1 | CDK4 | cell-free assay, competition with immobilised ligand | 0.1 µM | 100
Cc1cnc(Nc2ccc(C(=O)N3CCC(N4CCCC4)CC3)cc2)nc1-c1cc2ccccc2s1 | CDK4 with cyclin D1 | binding, competition with immobilised ligand | 1 µM | 1.7
COc1ncc2cc3ccccc3nc2c1C#N | CDK4 with cyclin D3 | cell-free assay, competition with immobilised ligand | 5 µM | 100
CC(C)(O)c1cncc(-c2nc3ccc(F)cc3n2C2CC2)c1 | CDK4 with cyclin D1 | cell-free assay, competition with immobilised ligand | 1 µM | 100
Cc1cnn2ncc(-c3ccnc(N(C)C)n3)c2c1 | CDK4 with cyclin D1 | binding | 1 µM | 84
C=CC(=O)N1CCC(C(=O)NCC(=O)N2CCN(c3nc(-c4cnc(N)nc4C(F)F)nc(N4CCOCC4)n3)CC2)CC1 | CDK4 with cyclin D1 | binding, competition with immobilised ligand | 1 µM | 83
CN(C)c1ncc(F)c(-c2cnn3ncccc23)n1 | CDK4 with cyclin D3 | binding | 1 µM | 91
O=C(c1ccc(Nc2ncc(Cl)c(-c3cc4ccccc4s3)n2)cc1)N1CCC(N2CCCC2)CC1 | CDK4 | binding, competition with immobilised ligand | 1 µM | 21
COc1cc(-c2cn(C3CCc4ccccc4N(CC(F)(F)F)C3=O)nn2)ccc1-n1ccc(C)n1 (stereo not shown) | CDK4 | cell-free assay, competition with immobilised ligand | 1 µM | 53
FC(F)(F)Oc1cccc(-c2cnc3ccc(-c4ccncc4)nn23)c1 | CDK4 | cell-free assay, competition with immobilised ligand | 5 µM | 81

SMILES | target | assay | setting | remaining binding [%]
Nc1ncc2c(n1)-c1c([nH]c3ccc(C#CC4CC4)cc13)CCCC2 | CDK4 with cyclin D3 | binding, competition with immobilised ligand | 1 µM | 93
N#CC1(c2ccccn2)CCN(Cc2cc(C(=O)N3CCCC3)c(=O)n3ccccc23)CC1 | CDK4 with cyclin D1 | cell-free assay, competition with immobilised ligand | 1 µM | 100
c1cnn2ncc(-c3ccnc(N4CCC45COC5)n3)c2c1 | CDK4 with cyclin D1 | binding | 1 µM | 81
O=C(c1ccc(Nc2ncc(Cl)c(-c3ccc(Cl)s3)n2)cc1)N1CCC(N2CCCC2)CC1 | CDK4 | binding, competition with immobilised ligand | 1 µM | 1.3
Cc1nc(N2CC[C@@H](O)C2)ncc1-c1cc(C(F)(F)F)cc2[nH]ncc12 | CDK4 | binding, competition with immobilised ligand | 1 µM | 63
O=C(NCCCN1CCOCC1)c1ccc(Nc2nccc(-c3cc4ccccc4s3)n2)cc1 | CDK4 with cyclin D3 | binding, competition with immobilised ligand | 1 µM | 72
O=C(Nc1c[nH]nc1C(=O)NC1CCNCC1)c1cc(F)cc(F)c1 | CDK4 with cyclin D3 | binding, competition with immobilised ligand | 1 µM | 98
F[C@@H]1CCN(c2nccc(-c3cnn4ncccc34)n2)C1 | CDK4 with cyclin D3 | binding | 1 µM | 92
O=C(NCC1CCOCC1)c1n[nH]cc1NC(=O)c1c(F)cccc1F | CDK4 with cyclin D1 | binding, competition with immobilised ligand | 1 µM | 47
O=C1CCc2cc(Nc3cc(OC4CCOCC4)c([N+](=O)[O-])cc3Cl)ccc2N1 | CDK4 | cell-free assay, competition with immobilised ligand | 1 µM | 81
CN(c1nccc(-c2cnn3ncccc23)n1)C1CC1 | CDK4 with cyclin D3 | binding | 1 µM | 100
Cc1nccc(COC(=O)N2C[C@@H]3[C@@H](CNC(=O)c4ccc5[nH]nnc5c4)[C@@H]3C2)n1 | CDK4 with cyclin D3 | cell-free assay, competition with immobilised ligand | 1 µM | 78
C[C@H]1CCN(c2nccc(-c3cnn4ncccc34)n2)C1 | CDK4 | binding | 1 µM | 95
CNC(=O)[C@@H]1CC[C@@H](n2c(-c3ccc4cnccc4c3)nc3ccc(C(=O)NCc4cccc(C(N)=O)c4)cc32)C1 | CDK4 | binding, competition with immobilised ligand | 1 µM | 100
C[C@@H](c1ccc(-n2cnc3c(N)ncnc32)cc1)N1CCc2nn(C)c(Cc3ccccc3)c2C1=O | CDK4 | binding, competition with immobilised ligand | 0.1 µM | 85
O=C(c1ccc(Nc2nccc(-c3cc4ccccc4s3)n2)cc1)N1CCC(N2CCCC2)CC1 | CDK4 with cyclin D1 | binding, competition with immobilised ligand | 1 µM | 25
COc1cnc(Nc2cccc(S(N)(=O)=O)c2)nc1N1CCN(c2ccccc2)CC1 | CDK4 with cyclin D3 | binding, competition with immobilised ligand | 1 µM | 93
